We go through 48 sequences from the EternaBench riboswitch data.

This data set concerns MS2 coat protein. The data set can be described thus: apparent Kd, MS2 coat protein; higher = weaker binding; RNA-MaP array; FMN 200 µM where present. Summed up:
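Designs were transcribed by stalled E. coli RNA polymerase on Illumina sequencing-chip clusters. They were titrated with SNAP-549-labelled MS2 coat protein from 0.7 or 1.5 nM, doubling to 3 µM, without and then with constant ligand. Buffer: 100 mM Tris-HCl pH 7.5, 80 mM KCl, 4 mM MgCl2, BSA, DTT, yeast tRNA, Tween-20. Green signal was normalised to red-channel RNA signal and control-cluster median Fmax. Apparent Kd is the median of filtered per-cluster binding-curve fits.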

[1] abbreviates: designed as: OFF switch for flavin mononucleotide, no ligand.
Where [2] appears, read: ligand present: flavin mononucleotide, designed as: OFF switch for flavin mononucleotide.
The mark [3] stands for this setting: designed as: ON switch for flavin mononucleotide, no ligand.
The mark [4] stands for this setting: ligand present: flavin mononucleotide, designed as: ON switch for flavin mononucleotide.

On to “UAGCUUGACGCAGGAUAUCCAAGGCUGAAAUGAGGAGAAGGGCGCCAAACAUGAGGAUCACCCAUGUAUUAUGCAGGGUCCUCA”, for which the apparent Kd (commonly a dissociation constant that holds for the conditions of the assay) came to 362 nM under setting [1] and 180 nM under setting [2].
With “GUCAGCUCGAGAGGAUAUACAACACUGCUUCGGCAGUGUAUUAAGAUCACAUGAGGAUCACCCAUGUAGAAGGCACGAGCUGAU”, the “apparent Kd” value is, setting by setting: under setting [1], 9.31 nM; under setting [2], 89.2 nM.
Regarding “GUAGCCGACCAGAAGGGUGACAUGAGGAUCACCCAUGUAGAUGUGUUCCCGCUUGGGAGCCGUCCACAGGAUAUGGUUGGUUAU”, the “apparent Kd” value runs as follows: under setting [3], 54.1 nM; under setting [4], 38.3 nM.
Consider “UGAUACUAAGAGAAGGUUCAAACUACAUAUUGCAUACAUGAGGAUCACCCAUGUUGGUGAAUAAGAAAGGAUAUUUUACUGUAU”, for which the “apparent Kd” value came to 46.3 nM under setting [1] and 34.3 nM under setting [2].
For the sequence “CUUUUGUGAGGAUAUGUGGCUUCGAUCGUGAGAUCGAGGCUACAGAAGGCACAUGAGGAUCACCCAUGUUCCUC”, the “apparent Kd” value under setting [1] was 60.4 nM and the “apparent Kd” value under setting [2] is 777 nM.
“AAUAUAAAGAGCUGGACCUUAAUAACAUGAGGAUCACCCAUGUAGGAUAUCAGCACGAUAAGUGCUGAGAAGGACAUCCAGCUC”: the “apparent Kd” value was 14.4 nM under setting [1] and 15.1 nM under setting [2].
Consider “GCGUAACAUGAGGAUCACCCAUGUACCCGAGAAUUCGGGUGUAGAAGGGUGACCGGUCGUUUGGCACAGGAUAUACACGUUGUG”, for which the “apparent Kd” value was 30.1 nM under setting [3] and 16.8 nM under setting [4].
In the case of “AUAUAUCAUACAGGAUAUACAUGAGGAUCACCCAUGUGUUCUCCAUAAUUGACACCAAUUAUGCUGUAGAAGGGUAUGAUAUAU”, the “apparent Kd” value stood at 22.3 nM under setting [1] and 151 nM under setting [2].
Regarding “UUCAAAUUCGUAGGAUAUGUAUAAAUUAUCUACAUGAGGAUCACCCAUGUUUUCAUUUUAAAUUGACAGAAGGACGUAAUCUUA”, the “apparent Kd” value under setting [3] was 16.4 nM and the “apparent Kd” value under setting [4] is 7.87 nM.
In the case of “GGAUAGGACAUAGGAUAUACGUGCUAGAGAUACUAGCAAAAUUUCCUCACAUGAGGAUCACCCAUGUAGAAGGCUGUCCUAUCG”, the “apparent Kd” value under setting [1] came to 6.73 nM and the “apparent Kd” value under setting [2] was 24.5 nM.
The corresponding values for “GCCGGAUUUGUGAGGAUAUACCUAUGGAUACAUAGGUAGAAGGCACAUGAGGAUCACCCAUGUACCUCACCGGC” are 16.7 nM and 69.2 nM.
As to “UGUAUCUAGUAAGGAUAUACUAUUGAUUCAAUUGUAGAAGGUACAGACAUGAGGAUCACCCAUGUAGUUAUGGAUAUUAGAUAU”, the “apparent Kd” value is 74.1 nM under setting [3] and 42.3 nM under setting [4].
Turning to “GCGAUUAAGUAGAAGGUACGAUAUAAAUCAAUGUAAGGAUAUACUGACAUGAGGAUCACCCAUGUUUAAUUUGUUUACUGUCGC”, the “apparent Kd” value reads like this: under setting [3], 7.42 nM; under setting [4], 5.99 nM.
On to “GGUCCAUAAUGAGGAUAUGGCACCUUAUUGGUGCCAGAAGGCAUGUCUAUAGACAUGAGGAUCACCCAUGUAAUAAAUUGGACC”, for which the “apparent Kd” value is 435 nM under setting [3] and 43.3 nM under setting [4].
“GCACGGUAAGUGAGGAUAUACCUCUGGAUACAGAGGUAGAAGGCACAUGAGGAUCACCCAUGUUCCAGCCGUGC”: the “apparent Kd” value under setting [1] stood at 17.9 nM and the “apparent Kd” value under setting [2] came out at 74.8 nM.
Consider “GGCCAAGUCGAGAAGGCCGGUAGACAUGAGGAUCACCCAUGUAGUGCGUGGAGGAUAUUGAAUGGGUGGCGUAGGACCUGCGUU”, for which the “apparent Kd” value was found to be 106 nM under setting [3] and 18.6 nM under setting [4].
Turning to “GAGGCUAAAGGAUAUACAUGAGGAUCACCCAUGUGGAGGAAGGUUAGAUGAGGAGAAGGUAGAAGGUUAGGCGG”, the “apparent Kd” value is, setting by setting: under setting [1], 37.3 nM; under setting [2], 30.9 nM.
Turning to “UACCUGAGGCAAAGCCUUAGGUAUACAUGAGGAUCACCCAUGUAGGAUAUGGUAGGCUUUGCUUACCAGAAGGACAUGUUAAUU”, the “apparent Kd” value reads like this: under setting [1], 19.8 nM; under setting [2], 63.8 nM.
In the case of “GCUUUAGUAUCACAUGUAUUACAUGAGGAUCACCCAUGUUACUAGGAUAUGUAUUAGAAUUUACAACAGAAGGAGUAAGAAUGU”, the “apparent Kd” value worked out at 7.49 nM under setting [1] and 8.93 nM under setting [2].
Turning to “GGCUGGCAGCUAGGAUAUGGGCGGUCACAUGAGGAUCACCCAUGUCAACAUCAAAACCAGAUUAACCAGAAGGAGCUGCGGGCU”, the “apparent Kd” value by setting is: under setting [3], 51.8 nM; under setting [4], 796 nM.
On to “AAAUGCCUGUCGAUGCUCGACAUGAGGAUCACCCAUGUACAGCAGGAUAUGCAGAACAACCUCGUGCAGAAGGGCUGUACCAAU”, for which the “apparent Kd” value is, setting by setting: under setting [1], 54.3 nM; under setting [2], 157 nM.
As to “GUAGCACAUGAUUUACAUGAGGAUCACCCAUGUAACAUGGGUAAGGAUAUUGAUGUGAAGUUAAUCAAGAAGGUACUAUGCUAC”, the “apparent Kd” value runs as follows: under setting [3], 9.65 nM; under setting [4], 6.35 nM.
As to “CUUUUACAUGAGGAUCACCCAUGUUCUGGCGGGUCAGGAUAUAGAUCGGAUGCGUUCUGUCUAGAAGGGACAUGUU”, the “apparent Kd” value reads like this: under setting [3], 67.3 nM; under setting [4], 38.1 nM.
Take “UUAAUUAACAAGAAGGCAUACAUGAGGAUCACCCAUGUUGUACAUGGAUAAUGAGGAUAUUGCUAAUAAUUAUUUUUCUUAAUU”: the “apparent Kd” value reads like this: under setting [1], 47.6 nM; under setting [2], 35.5 nM.
The corresponding values for “AUUUAGUGAGGAUAUGUGGCUUCGAUCGUGAGAUCGAGGCUACAGAAGGCACAUGAGGAUCACCCAUGUUCCUC” are 37.6 nM and 498 nM.
In the case of “UAAUAAUAAUAAUAGCAGAUUACAUGAGGAUCACCCAUGUAUAAGGAUAUCGUCAGGAAUACUGACGAGAAGGUAUACAACUGC”, the “apparent Kd” value was 18.9 nM under setting [1] and 25.7 nM under setting [2].
In the case of “GAUCAACAUGAGGAUCACCCAUGUGAGGAUAUGGACUUGCCCACUUAACCAUUAGAGUCUAGAAGGCGCAUCUA”, the “apparent Kd” value reads like this: under setting [1], 27 nM; under setting [2], 29.9 nM.
The corresponding values for “AAAGAACAUGAGGAUCACCCAUGUGAGGAUAUACGAGCGUGAGAAAGAUAAAACGAGCGUAGAAGGCACAAGAA” are 76.9 nM and 81.5 nM.
With “CAAAUCUGAGGAUAUCGAUUUUUGUACAUGAGGAUCACCCAUGUCCUUUUUAUUAAAUCCCGAGAAGGCAGUGUAU”, the “apparent Kd” value by setting is: under setting [1], 27.1 nM; under setting [2], 31.2 nM.
Take “CGAGUCGGUUGCCCUGCAGUACAUGAGGAUCACCCAUGUCGGAGAAGGUGCACAAAGGAAUCGGGCAAGGAUAUCCGGCGUGAA”: the “apparent Kd” value by setting is: under setting [1], 8.21 nM; under setting [2], 7.98 nM.
On the same counts, the results for “AUCAGCUCGUCAGGAUAUACGUCACUGCGUCAGCAGUGUGGUAAGACCACAUGAGGAUCACCCAUGUAGAAGGGACGAGCUGAU” are 7.94 nM and 24.5 nM.
“UAAAAGGAAGGAUAUACACUUCAAAACCUCAUGUGACUUUCACAUGAGGAUCACCCAUGUAGAAGGUCCAAGGC”: the “apparent Kd” value turned out to be 24 nM under setting [1] and 33.9 nM under setting [2].
The corresponding values for “ACCUCACAUGAGGAUCACCCAUGUUAGGAUAUCUCGGCGCCCUGCAGGCAGUGGCACCAGAGAAGGAACGUGCA” are 22.5 nM and 25.3 nM.
For “GUGUAGUCAGGAUAUACAUAGGAAGAGAAGAGAAGAUAAGUACAUGAGGAUCACCCAUGUAGAAGGGACAGUGU”, the “apparent Kd” value runs as follows: under setting [1], 30.6 nM; under setting [2], 29.6 nM.
Regarding “CGGGUCUGAGGAUAUCCAUCUUCAUACAUGAGGAUCACCCAUGUUUACCUUUGGGUUUCUGGAGAAGGCAGUUUUC”, the “apparent Kd” value by setting is: under setting [1], 48.3 nM; under setting [2], 73 nM.
For the sequence “AAAAAACAUGAGGAUCACCCAUGUAAAAAAAAUGGAGGAUAUUGGAAAAAAAAAAAAAAACGAGAAGGCUAAAAAA”, the “apparent Kd” value under setting [3] was 84.4 nM and the “apparent Kd” value under setting [4] was 71.1 nM.
For “AUAAGUUCGUCAGGAUAUACAUGAGACAGUAAUGUUUCAGGUAUGAUCACAUGAGGAUCACCCAUGUAGAAGGGACGAGCUUAU”, the “apparent Kd” value is, setting by setting: under setting [1], 6.48 nM; under setting [2], 20.6 nM.
Turning to “CCGGAUUAGGAGGAUAUAGGAGUCGAUAGACACCUAGAAGGCCUAACAUGAGGAUCACCCAUGUGUCCUACCGG”, the “apparent Kd” value reads like this: under setting [1], 21.9 nM; under setting [2], 90.8 nM.
For the sequence “AAAACACAUGAGGAUCACCCAUGUGAGGAUAUGUUAAUUUCGGCCAAAGCCGAAAUUAACAGAAGGCACAUAAA”, the “apparent Kd” value came out at 49.9 nM under setting [1] and 45.1 nM under setting [2].
Turning to “CAACCGUUGCAGAAGGUUAAAUAAAUUCUCUUCUUGUUUACAUGAGGAUCACCCAUGUUUUUGUUGAAGGAUAUGCAAGGGUUG”, the “apparent Kd” value is, setting by setting: under setting [1], 5.59 nM; under setting [2], 5.79 nM.
On to “UGUGCCUCGAGAGGAUAUAACAUGAGGAUCACCCAUGUAACAGAGGUGGAAACACCUCUGAAAUGUUAGAAGGCUCGAGGCACA”, for which the “apparent Kd” value was determined as 46.6 nM under setting [1] and 57 nM under setting [2].
“GUCAGCUCGUGAGGAUAUACAUGUGCUGGAAACAGCACUAAUAGAAUCACAUGAGGAUCACCCAUGUAGAAGGCACGAGCUGAU”: the “apparent Kd” value turned out to be 16.9 nM under setting [1] and 40.8 nM under setting [2].
As to “AUCAGCUCGUCAGGAUAUACGUCACUGCGUCAACAGUGUGGUAAGAUCACAUGAGGAUCACCCAUGUAGAAGGGACGAGCUGAU”, the “apparent Kd” value under setting [1] stood at 14.6 nM and the “apparent Kd” value under setting [2] is 266 nM.
“CAUCCACAUGAGGAUCACCCAUGUCAGGAUAUCGCGCGCGCGUUUUCGGUCUUUCGCGCGAGAAGGGACGACUG”: the “apparent Kd” value under setting [1] was 15.4 nM and the “apparent Kd” value under setting [2] was found to be 16.3 nM.
As to “GGGUGAUCAGGAUAUACAGAAAUGCGAAAGCAUUUCUGUAAACAUGAGGAUCACCCAUGUAGAAGGAAACUUCA”, the “apparent Kd” value is, setting by setting: under setting [1], 17.9 nM; under setting [2], 13.8 nM.
Turning to “GUGGCUAGUGCAGGAUAUUAGCGCGUGUAGUGUUGAGAAGGGCACAUGAGGAUCACCCAUGUGAUCAAUCACUGUUAAGGUCGC”, the “apparent Kd” value under setting [1] worked out at 12.7 nM and the “apparent Kd” value under setting [2] turned out to be 25.3 nM.
On to “GAGAGAGGAUGAGGAUAUGCAGUAAUAAUGAUAGCAGAAGGCAUAGACAUGAGGAUCACCCAUGUGGGAAUAAUCCAGAGAGAG”, for which the “apparent Kd” value runs as follows: under setting [3], 188 nM; under setting [4], 272 nM.
“GGUACUCAAAGAGUACCAAUACGAACAUGAGGAUCACCCAUGUAGGAUAUGCUAAAACCGGAGUAGCAGAAGGACAUGUGCCUA”: the “apparent Kd” value runs as follows: under setting [1], 15.3 nM; under setting [2], 66.6 nM.
